Measured values: ChEMBL document CHEMBL5303300, “EUbOPEN Chemogenomics Library - Multiplex” (2023)
Several values for one entry are separate records, joined by “and”; a condition that tells them apart may be missing. Equal entries are not always repeated.

Legend:
HEK-293T = experiment: Multiplex assay against HEK293T; type: toxicity, cell-based; details: human, number of replicates 2
Outline: (§1)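 Phenotypes for tubulin, mitochondrial mass and membrane permeability are expressed as per cents of healthy-nucleus cells. Cells were stained live at seeding with Hoechst33342, BioTracker Green Microtubule Cytoskeleton Dye, MitoTracker Red and Annexin V Alexa Fluor 680, then imaged after compound addition on a CQ1 microscope at 37°C and 5% CO2. Machine-learning gating in CellPathfinder separated Hoechst high-intensity objects from normal cells, divided normal cells by nuclear state (healthy, pyknosed, fragmented) and divided pyknosed cells into mitotic or apoptotic.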

U2OS = experiment: Multiplex assay against U2OS; type: toxicity, cell-based; details: human, number of replicates 2; outline: as §1
[1] = 24 h, 1 µM, compound concentration 1 uM
[2] = 24 h, 10 µM, compound concentration 10 uM
[3] = 48 h, 1 µM, compound concentration 1 uM
[4] = 48 h, 10 µM, compound concentration 10 uM
[5] = 12 h, 1 µM, compound concentration 1 uM
[6] = 12 h, 10 µM, compound concentration 10 uM

For `Br.Oc1cc2c(cc1O)C(c1ccccc1)CNCC2` (configuration not stated), the “Population Mitochondria Different-Phenotype (%)” value (HEK-293T; [1]) was 3%, the “Population Mitotic Cells (%)” value (HEK-293T; [1]) was 80% and 63% and the “Population Normal (%)” value (HEK-293T; [1]) was 91% and 90%. The “Population Pyknosed Nuclei (%)” value (HEK-293T; [1]) was 4% and 5%, the “Population Tubulin-Different-Phenotype (%)” value (HEK-293T; [1]) was 27% and 29% and the “Total Cell Count” value (HEK-293T; [1]) was 1693 and 1195. For the same compound, the “Population Apoptotic (%)” value (HEK-293T; [2]) was 29% and 50%, the “Population Fragmented Nuclei (%)” value (HEK-293T; [2]) was 9% and 7% and the “Population Healthy Nuclei (%)” value (HEK-293T; [2]) was 86% and 88%. For the same compound, the “Population Hoechst High Intensity Objects (%)” value (HEK-293T; [2]) was 9% and 6%, the “Population Membrane Permeable-Phenotype (%)” value (HEK-293T; [2]) was 4% and 2% and the “Population Mitochondria Different-Phenotype (%)” value (HEK-293T; [2]) was 3% and 12%. For the same compound, the “Population Mitotic Cells (%)” value (HEK-293T; [2]) was 70% and 50%, the “Population Normal (%)” value (HEK-293T; [2]) was 90% and 93% and the “Population Pyknosed Nuclei (%)” value (HEK-293T; [2]) was 4%. The “Population Tubulin-Different-Phenotype (%)” value (HEK-293T; [2]) was 30% and 40%, the “Total Cell Count” value (HEK-293T; [2]) was 1020 and 788 and the “Population Apoptotic (%)” value (HEK-293T; [3]) was 4% and 10%. For the same compound, the “Population Fragmented Nuclei (%)” value (HEK-293T; [3]) was 20% and 11%, the “Population Healthy Nuclei (%)” value (HEK-293T; [3]) was 78% and 85% and the “Population Hoechst High Intensity Objects (%)” value (HEK-293T; [3]) was 11% and 9%. For the same compound, the “Population Membrane Permeable-Phenotype (%)” value (HEK-293T; [3]) was 6% and 5%, the “Population Mitochondria Different-Phenotype (%)” value (HEK-293T; [3]) was 0% and the “Population Mitotic Cells (%)” value (HEK-293T; [3]) was 95% and 89%. The “Population Normal (%)” value (HEK-293T; [3]) was 88% and 90%, the “Population Pyknosed Nuclei (%)” value (HEK-293T; [3]) was 1% and 2% and the “Population Tubulin-Different-Phenotype (%)” value (HEK-293T; [3]) was 17% and 16%. The “Total Cell Count” value (HEK-293T; [3]) was 4091 and 2858, the “Population Fragmented Nuclei (%)” value (HEK-293T; [4]) was 23% and 14% and the “Population Healthy Nuclei (%)” value (HEK-293T; [4]) was 75% and 82%. The “Population Hoechst High Intensity Objects (%)” value (HEK-293T; [4]) was 9%, the “Population Membrane Permeable-Phenotype (%)” value (HEK-293T; [4]) was 8% and 5% and the “Population Mitochondria Different-Phenotype (%)” value (HEK-293T; [4]) was 0% and 1%. The “Population Mitotic Cells (%)” value (HEK-293T; [4]) was 96% and 84%, the “Population Normal (%)” value (HEK-293T; [4]) was 90% and the “Population Pyknosed Nuclei (%)” value (HEK-293T; [4]) was 1% and 3%. For the same compound, the “Population Tubulin-Different-Phenotype (%)” value (HEK-293T; [4]) was 15% and 21%, the “Total Cell Count” value (HEK-293T; [4]) was 2576 and 1623 and the “Population Fragmented Nuclei (%)” value (U2OS; [5]) was 14% and 5%. For the same compound, the “Population Healthy Nuclei (%)” value (U2OS; [5]) was 80% and 82%, the “Population Hoechst High Intensity Objects (%)” value (U2OS; [5]) was 0% and the “Population Membrane Permeable-Phenotype (%)” value (U2OS; [5]) was 2% and 1%. The “Population Mitochondria Different-Phenotype (%)” value (U2OS; [5]) was 0%, the “Population Mitotic Cells (%)” value (U2OS; [5]) was 100% and 50% and the “Population Normal (%)” value (U2OS; [5]) was 100%. For the same compound, the “Population Pyknosed Nuclei (%)” value (U2OS; [5]) was 6% and 11%, the “Population Tubulin-Different-Phenotype (%)” value (U2OS; [5]) was 67% and 89% and the “Population Apoptotic (%)” value (U2OS; [6]) was 57% and 30%. The “Population Healthy Nuclei (%)” value (U2OS; [6]) was 33% and 85%, the “Population Hoechst High Intensity Objects (%)” value (U2OS; [6]) was 0% and the “Population Membrane Permeable-Phenotype (%)” value (U2OS; [6]) was 0% and 1%. For the same compound, the “Population Mitochondria Different-Phenotype (%)” value (U2OS; [6]) was 0% and 1%, the “Population Mitotic Cells (%)” value (U2OS; [6]) was 42% and 69% and the “Population Normal (%)” value (U2OS; [6]) was 100%. For the same compound, the “Population Tubulin-Different-Phenotype (%)” value (U2OS; [6]) was 50% and 75%, the “Population Apoptotic (%)” value (U2OS; [1]) was 50% and 61% and the “Population Fragmented Nuclei (%)” value (U2OS; [1]) was 8% and 5%. The “Population Healthy Nuclei (%)” value (U2OS; [1]) was 83% and 82%, the “Population Hoechst High Intensity Objects (%)” value (U2OS; [1]) was 2% and 0% and the “Population Membrane Permeable-Phenotype (%)” value (U2OS; [1]) was 2% and 0%. The “Population Mitochondria Different-Phenotype (%)” value (U2OS; [1]) was 2% and 0%, the “Population Mitotic Cells (%)” value (U2OS; [1]) was 50% and 38% and the “Population Normal (%)” value (U2OS; [1]) was 97% and 100%. For the same compound, the “Population Pyknosed Nuclei (%)” value (U2OS; [1]) was 8% and 11%, the “Population Tubulin-Different-Phenotype (%)” value (U2OS; [1]) was 67% and 91% and the “Population Apoptotic (%)” value (U2OS; [2]) was 50% and 44%. For the same compound, the “Population Healthy Nuclei (%)” value (U2OS; [2]) was 58% and 88%, the “Population Hoechst High Intensity Objects (%)” value (U2OS; [2]) was 0% and the “Population Membrane Permeable-Phenotype (%)” value (U2OS; [2]) was 10% and 0%. The “Population Mitochondria Different-Phenotype (%)” value (U2OS; [2]) was 10% and 0%, the “Population Mitotic Cells (%)” value (U2OS; [2]) was 50% and 55% and the “Population Normal (%)” value (U2OS; [2]) was 100%. For the same compound, the “Population Pyknosed Nuclei (%)” value (U2OS; [2]) was 23% and 8%, the “Population Tubulin-Different-Phenotype (%)” value (U2OS; [2]) was 80% and 83% and the “Population Apoptotic (%)” value (U2OS; [3]) was 37% and 53%. For the same compound, the “Population Fragmented Nuclei (%)” value (U2OS; [3]) was 13% and 3%, the “Population Healthy Nuclei (%)” value (U2OS; [3]) was 78% and 89% and the “Population Hoechst High Intensity Objects (%)” value (U2OS; [3]) was 0%. For the same compound, the “Population Membrane Permeable-Phenotype (%)” value (U2OS; [3]) was 5% and 0%, the “Population Mitochondria Different-Phenotype (%)” value (U2OS; [3]) was 2% and 0% and the “Population Mitotic Cells (%)” value (U2OS; [3]) was 62% and 46%. The “Population Normal (%)” value (U2OS; [3]) was 100% and 99%, the “Population Pyknosed Nuclei (%)” value (U2OS; [3]) was 8% and 7% and the “Population Tubulin-Different-Phenotype (%)” value (U2OS; [3]) was 64% and 99%. For the same compound, the “Population Apoptotic (%)” value (U2OS; [4]) was 44% and 64%, the “Population Healthy Nuclei (%)” value (U2OS; [4]) was 54% and 90% and the “Population Hoechst High Intensity Objects (%)” value (U2OS; [4]) was 0%. The “Population Membrane Permeable-Phenotype (%)” value (U2OS; [4]) was 10% and 0%, the “Population Mitochondria Different-Phenotype (%)” value (U2OS; [4]) was 10% and 0% and the “Population Mitotic Cells (%)” value (U2OS; [4]) was 55% and 35%. For the same compound, the “Population Normal (%)” value (U2OS; [4]) was 100% and the “Population Tubulin-Different-Phenotype (%)” value (U2OS; [4]) was 84% and 93%.
